Experimental data published in ChEMBL document CHEMBL1147141, “Potent nonpeptide antagonists of the bradykinin B1 receptor: structure-activity relationship studies with novel diaminochroman carboxamides” (J Med Chem, 2007).

Assays:
[1] = Metabolic stability in human liver microsomes; assay type: ADME, Microsome; settings: read-out: Stability
[2] = Clearance in Sprague-Dawley rat at 1 mg/kg, iv; assay type: ADME, organism-based; design: dose 1 mg/kg, route intravenous; settings: in vivo
Outline: (§1)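 Male Sprague-Dawley rats (225-280 g) with femoral and jugular vein cannulae were fasted overnight. They received an i.v. bolus of 1 mg/kg in 100% DMSO, prepared on the dosing day, n = 3. Blood was drawn via jugular cannula over 6 or 8 h into heparin. Plasma was acetonitrile-precipitated and measured by LC-MS/MS (positive MRM). Parameters were noncompartmental and reported with SEM.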

[3] = Metabolic stability in rat liver microsomes; assay type: ADME, Microsome; settings: read-out: Stability
[4] = Oral bioavailability in Sprague-Dawley rat at 3 mg/kg, po; assay type: ADME, organism-based; settings: in vivo
Oryctolagus cuniculus [5] = assay: Antinociceptive effect in subcutaneously dosed New Zealand rabbit assessed as reversal of carrageenan-induced hyperalgesia administered 2 hrs after carrageenan challenge; assay type: functional, organism-based
Outline: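 Male New Zealand white rabbits (500-700 g), right hind paw injected with lambda carrageenan (3% in saline, 200 µL). Three punctate mechanical withdrawal readings were taken before and at 3 h post-carrageenan. Antagonist was given s.c. at 1 mL/kg, at 2 h (20% Captisol vehicle) or 2.5 h (PBS vehicle, peptide) post-carrageenan. Post minus pre threshold gave a difference score, converted to %MPE with the vehicle group as Emin and 0 as Emax. Analysed by one-factor ANOVA and Dunnett's test.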

[6] = Volume of distribution at steady state in Sprague-Dawley rat at 1 mg/kg, iv; assay type: ADME, organism-based; design: dose 1 mg/kg, route intravenous; settings: in vivo, read-out: Vss; outline: as §1
B1 bradykinin receptor [7] = target: T1, B1 bradykinin receptor (Rattus norvegicus, UniProt P97583); assay: Antagonist activity at rat bradykinin B1 receptor; assay type: functional
T1 sequence (P97583 whole entry): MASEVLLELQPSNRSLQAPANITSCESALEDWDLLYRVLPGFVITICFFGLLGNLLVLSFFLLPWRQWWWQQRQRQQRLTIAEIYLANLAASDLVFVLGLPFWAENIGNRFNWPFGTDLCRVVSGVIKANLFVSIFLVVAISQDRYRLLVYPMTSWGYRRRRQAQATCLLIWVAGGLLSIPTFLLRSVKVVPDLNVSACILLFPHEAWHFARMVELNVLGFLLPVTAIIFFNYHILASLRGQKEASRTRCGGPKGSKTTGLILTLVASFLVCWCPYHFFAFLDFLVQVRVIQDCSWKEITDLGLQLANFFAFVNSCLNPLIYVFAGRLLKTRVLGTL

[8] = Oral bioavailability in Sprague-Dawley rat at 10 mg/kg, po; assay type: ADME, organism-based; settings: in vivo
Outline: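 Male Sprague-Dawley rats (225-280 g), cannulated and fasted overnight, were dosed by oral gavage at 10 mg/kg in 1% Tween 80, 2% HPMC, prepared 24-48 h before dosing, n = 3. Jugular blood was sampled over 6 or 8 h. Plasma was analysed by LC-MS/MS and parameters derived noncompartmentally.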

Oryctolagus cuniculus [9] = assay: Reduction of DAK10-induced hypotension in subcutaneously dosed New Zealand rabbit blood pressure model; assay type: functional, organism-based
Outline: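 New Zealand white rabbits (2.0-3.0 kg, n = 1/dose) were given LPS 25 µg/kg i.v. 5 h before the study to induce B1 receptors. Under anesthesia, both carotids were catheterized to record mean arterial pressure and to give DAK. Baseline was set by two i.v. bolus injections of 1 µg DAK. Antagonist was then given s.c. (1, 2, 4, 10 or 20 mpk). At 30 and 75 min, blood was drawn for plasma levels and the DAK response was re-measured, expressed as % hypotensive response.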

[10] = Half life in Sprague-Dawley rat at 1 mg/kg, iv; assay type: ADME, organism-based; design: dose 1 mg/kg, route intravenous; settings: in vivo; outline: as §1
B1 bradykinin receptor [11] = target: T2, B1 bradykinin receptor (Oryctolagus cuniculus, UniProt P48748); assay: Antagonist activity at rabbit bradykinin B1 receptor; assay type: functional
T2 sequence (P48748 whole entry): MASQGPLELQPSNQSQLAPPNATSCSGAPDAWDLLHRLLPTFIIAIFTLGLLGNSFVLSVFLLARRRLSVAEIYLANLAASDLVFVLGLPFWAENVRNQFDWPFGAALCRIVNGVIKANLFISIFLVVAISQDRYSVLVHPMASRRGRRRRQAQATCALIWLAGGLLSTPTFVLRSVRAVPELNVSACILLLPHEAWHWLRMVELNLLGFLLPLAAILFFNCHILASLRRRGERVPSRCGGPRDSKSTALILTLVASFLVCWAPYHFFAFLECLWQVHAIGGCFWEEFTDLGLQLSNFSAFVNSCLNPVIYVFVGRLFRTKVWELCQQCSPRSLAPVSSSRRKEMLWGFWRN

| Compound | microsomal CLint [1] [µL/min/mg] | clearance [2] [mL/min/kg] | microsomal CLint [3] [µL/min/mg] | bioavailability [4] [%] | Activity (Oryctolagus cuniculus [5]) | Vd [6] [L/kg] | Ki (B1 bradykinin receptor [7]) | bioavailability [8] [%] | Activity (Oryctolagus cuniculus [9]) | half-life [10] [h] | IC50 (B1 bradykinin receptor [11]) |
| --- | --- | --- | --- | --- | --- | --- | --- | --- | --- | --- | --- |
| O=C(C[C@@H](NS(=O)(=O)c1ccc2ccccc2c1)c1ccccc1)N[C@@H]1CCOc2cc(CN3CCCCC3)ccc21 | 688 | 84.1 | 390 | 4 |  |  |  |  |  |  |  |
| O=C(C[C@@H](NS(=O)(=O)c1cccc(C(F)(F)F)c1)c1ccc(F)cc1)N[C@@H]1CCOc2cc(CN3CCCCC3)ccc21 |  | 24.8 | 216 |  | Dose-dependent effect | 4.64 | 127 nM (antagonist) | 13 | Dose-dependent effect | 2.5 | 10.4 nM (antagonist) |
